Calls of active or inactive are those of the source. The rule behind the calls is not given here. A value given as a limit tells only on which side of the number the result lay.

The first experiment relates to PC-12. In words: Induction of neutrite outgrowth of rat PC12 cells after 96 hrs in absence of NGF by phase contrast microscopic analysis. The class given is functional, cell-based.
Conditions: not given
In outline:
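Poly-L-lysine-seeded PC12 cells (3 × 10^4 cells/well) in 1% FBS/1% horse serum test medium with graded compound concentrations for 96 h. Neurites at least one cell-body diameter counted as neurite-bearing under phase contrast. At least 100 cells per field, three fields per well, six wells per sample. Result expressed as percentage of total cells.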
Consider `CC(C)=CCC(=O)[C@](C)(O)[C@H]1CC[C@@]2(C)[C@@H]3CC=C4[C@@H](C[C@H](O)C(=O)C4(C)C)[C@]3(C)C(=O)C[C@]12C`, for which the result was inactive.

The next experiment has as its system PC-12. In words: Induction of NGF-mediated neutrite outgrowth of rat PC12 cells after 96 hrs by phase contrast microscopic analysis. It counts as functional, cell-based.
Conditions: not given
The method, boiled down:
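PC12 cells grown at 37 °C in DMEM with 5% heat-inactivated FBS and 5% horse serum, dissociated with 1 mM EGTA in PBS, seeded on poly-L-lysine (3 × 10^4 cells/well). After 24 h, switched to 1% FBS/1% HS medium with NGF 20 ng/mL plus test concentrations. Scored as % neurite-bearing cells; EC50 by regression; triplicate.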
For `CC(C)=CCC(=O)[C@](C)(O)[C@H]1CC[C@@]2(C)[C@@H]3CC=C4[C@@H](C[C@H](O)C(=O)C4(C)C)[C@]3(C)C(=O)C[C@]12C`, the outcome was inactive.

The same experiment, now with this note: PC-12, 96 h.
Regarding `C=C(C)[C@@H](C)C[C@@H](O)[C@@H](C)[C@H]1CC[C@@]2(C)[C@@H]3CCC4=C(C[C@]35O[C@@H]5C[C@]12C)C(=O)C[C@H](O)C4(C)C`, the EC50 (usually the concentration at which the effect is half-maximal) is more than 50 µM. Compound `CC(=O)[C@H]1CC[C@@]2(C)[C@@H]3CC=C4[C@@H](C[C@H](O)C(=O)C4(C)C)[C@]3(C)C(=O)C[C@]12C` displayed a concentration for a half-maximal effect (EC50) of more than 50 µM. On to `CC(C)=CCC[C@](C)(O)[C@H]1CC[C@@]2(C)[C@@H]3CC=C4[C@@H](CCC(=O)C4(C)C)[C@]3(C)C(=O)C[C@]12C`, for which the EC50 was more than 50 µM. On the same count and under the same terms, the value for `CC(C)(O)/C=C/C(=O)[C@](C)(O)[C@H]1CC[C@@]2(C)[C@@H]3CC=C4[C@@H](C[C@H](O)C(=O)C4(C)C)[C@]3(C)C(=O)C[C@]12C` was more than 50 µM.

In the case of `C=CC(=C)CC[C@]1(C)[C@H](C)C[C@H](OC)[C@@]23C(=C[C@H](O)C[C@@H]12)[C@@H](OC)O[C@@H]3OC(C)=O`, the EC50 was 2.9 µM. This lies in the single-digit micromolar range. `CC(C)=CCC[C@](C)(O)[C@H]1CC[C@@]2(C)[C@@H]3CC=C4[C@@H](C[C@H](O)C(=O)C4(C)C)[C@]3(C)C(=O)C[C@]12C` gave an EC50 of 10 µM. `C=CC(=C)CC[C@]1(C)[C@H](C)C[C@H](OC)[C@@]23C(=C[C@@H](OC(C)=O)C[C@@H]12)[C@@H](OC(=O)CCC)O[C@@H]3OC(C)=O` yielded an EC50 of 5.2 µM. With `C=CC(=C)CC[C@]1(C)[C@H](C)C[C@H](OC)[C@@]23C(=C[C@@H](O)C[C@@H]12)[C@@H](OC)O[C@H]3OC`, the response was half-maximal at 5.4 µM (EC50). The EC50 values of the last two compounds are within 1.5-fold of each other. `C=CC(=C)CC[C@]1(C)[C@H](C)C[C@H](OC)[C@@]23C(=C[C@@H](O)C[C@@H]12)[C@@H](OC)O[C@H]3OC(C)=O` came in with an EC50 of 8.3 µM.

The values above are taken from ChEMBL document CHEMBL3785003, “Di- and Triterpenoids from the Leaves of Casearia balansae and Neurite Outgrowth Promoting Effects of PC12 Cells” (J Nat Prod, 2016).
